Measured values from ChEMBL document CHEMBL5303300, “EUbOPEN Chemogenomics Library - Multiplex” (2023).
Several values for one entry are separate records, joined by “and”; a condition that tells them apart may be missing. Equal entries are not always repeated.

Tested on: Fibroblast
Experiment: Multiplex assay against human fibroblast
Format: toxicity, cell-based
Details: number of replicates 2
Summary of the method: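 On a CQ1 microscope at 37°C and 5% CO2, live cells were imaged after compound addition. They had been stained at seeding with Hoechst33342, BioTracker Green Microtubule Cytoskeleton Dye, MitoTracker Red and Annexin V Alexa Fluor 680. CellPathfinder machine-learning gating assigned cells to Hoechst high-intensity objects or normal cells, normal cells to healthy, pyknosed or fragmented nuclei, and pyknosed cells to mitotic or apoptotic. Tubulin, mitochondrial-mass and membrane-permeability phenotypes are per cents of healthy-nucleus cells.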

[1] = 12 h, 1 µM, compound concentration 1 uM
[2] = 12 h, 10 µM, compound concentration 10 uM
[3] = 24 h, 1 µM, compound concentration 1 uM
[4] = 24 h, 10 µM, compound concentration 10 uM
[5] = 48 h, 1 µM, compound concentration 1 uM
[6] = 48 h, 10 µM, compound concentration 10 uM

CC(C)c1cc(-c2ccc(F)c3ccccc23)nc(N)n1
Population Apoptotic (%) [1]: 33% | Population Fragmented Nuclei (%) [1]: 14% and 15% | Population Healthy Nuclei (%) [1]: 70% and 65% | Population Hoechst High Intensity Objects (%) [1]: 1% and 0% | Population Membrane Permeable-Phenotype (%) [1]: 5% and 8% | Population Mitochondria Different-Phenotype (%) [1]: 0% and 3% | Population Mitotic Cells (%) [1]: 66% | Population Normal (%) [1]: 98% and 100% | Population Pyknosed Nuclei (%) [1]: 15% and 18% | Population Tubulin-Different-Phenotype (%) [1]: 16% and 14% | Total Cell Count [1]: 161 and 144 | Population Apoptotic (%) [2]: 38% | Population Fragmented Nuclei (%) [2]: 11% and 16% | Population Healthy Nuclei (%) [2]: 75% and 71% | Population Hoechst High Intensity Objects (%) [2]: 0% | Population Membrane Permeable-Phenotype (%) [2]: 7% | Population Mitochondria Different-Phenotype (%) [2]: 0% and 2% | Population Mitotic Cells (%) [2]: 61% | Population Normal (%) [2]: 100% | Population Pyknosed Nuclei (%) [2]: 12% | Population Tubulin-Different-Phenotype (%) [2]: 12% | Total Cell Count [2]: 140 and 174 | Population Apoptotic (%) [3]: 47% and 40% | Population Fragmented Nuclei (%) [3]: 14% and 15% | Population Healthy Nuclei (%) [3]: 71% and 67% | Population Hoechst High Intensity Objects (%) [3]: 0% | Population Membrane Permeable-Phenotype (%) [3]: 4% and 8% | Population Mitochondria Different-Phenotype (%) [3]: 0% and 1% | Population Mitotic Cells (%) [3]: 52% and 60% | Population Normal (%) [3]: 100% | Population Pyknosed Nuclei (%) [3]: 13% and 17% | Population Tubulin-Different-Phenotype (%) [3]: 17% and 12% | Total Cell Count [3]: 157 and 140 | Population Apoptotic (%) [4]: 75% and 46% | Population Fragmented Nuclei (%) [4]: 9% and 14% | Population Healthy Nuclei (%) [4]: 84% and 76% | Population Hoechst High Intensity Objects (%) [4]: 0% | Population Membrane Permeable-Phenotype (%) [4]: 5% and 1% | Population Mitochondria Different-Phenotype (%) [4]: 0% and 3% | Population Mitotic Cells (%) [4]: 25% and 53% | Population Normal (%) [4]: 99% and 100% | Population Pyknosed Nuclei (%) [4]: 5% and 8% | Population Tubulin-Different-Phenotype (%) [4]: 11% and 8% | Total Cell Count [4]: 135 and 171 | Population Apoptotic (%) [5]: 65% and 57% | Population Fragmented Nuclei (%) [5]: 16% and 13% | Population Healthy Nuclei (%) [5]: 69% and 71% | Population Hoechst High Intensity Objects (%) [5]: 0% | Population Membrane Permeable-Phenotype (%) [5]: 4% and 7% | Population Mitochondria Different-Phenotype (%) [5]: 0% | Population Mitotic Cells (%) [5]: 34% and 42% | Population Normal (%) [5]: 100% and 99% | Population Pyknosed Nuclei (%) [5]: 13% and 14% | Population Tubulin-Different-Phenotype (%) [5]: 14% and 7% | Total Cell Count [5]: 173 and 142 | Population Apoptotic (%) [6]: 100% and 54% | Population Fragmented Nuclei (%) [6]: 13% and 14% | Population Healthy Nuclei (%) [6]: 82% and 79% | Population Hoechst High Intensity Objects (%) [6]: 0% | Population Membrane Permeable-Phenotype (%) [6]: 3% and 1% | Population Mitochondria Different-Phenotype (%) [6]: 0% | Population Normal (%) [6]: 100% | Population Pyknosed Nuclei (%) [6]: 3% and 6% | Population Tubulin-Different-Phenotype (%) [6]: 7% and 5% | Total Cell Count [6]: 152 and 175
